The nature of the data set: Toxicity liver stage against HepG2, at 10uM. It is filed as cell-based. Further details: test concentration 10 uM, cell line HepG2-A16-CD81EGFP. The conditions noted are these: human, HepG2-A16-CD81EGFP cells; read-out: INHIBITION
In short, it runs like this:
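Uninfected HepG2-A16-CD81EGFP cells, 3 × 10^3 per well, 1536-well, plated on prespotted compound at 10 μM final, parasite-free screening media added to match infected plates; puromycin 10 μM positive, DMSO 0.5% negative; run in parallel with 48 h PbLuc assay at 37 °C, 5% CO2; viability by CellTiter-Glo luminescence, normalized to controls.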

`Cc1cc(N2CCN(Cc3ccccc3)CC(O)C2)nc(N)n1` (stereo not given): the cytotoxicity at 10 µM is 1.06%.

`Cc1cc(N2CCC(C(=O)NC3CC3)CC2)nc(-c2ccncc2)n1`: the cytotoxicity at 10 µM is -17%.

As to `CC(C)S(=O)(=O)N1C[C@@H](O)[C@H](N(C)Cc2ccc(F)cc2)C1`, the cytotoxicity at 10 µM stood at 2.51%.

In the case of `CN(C)c1cccc(C2CCCN2c2nc3c(cnn3C)c(=O)[nH]2)c1` (stereo not given), the cytotoxicity at 10 µM was 0.91%.

Consider `Cc1nnc(C(C)NCC2(c3ccc(Cl)cc3)CCCC2)o1` (stereo not given), for which the cytotoxicity at 10 µM turned out to be 8.29%.

With `O=C1CCOC[C@]2(CN(Cc3ccccc3)C[C@H]2c2ccccc2F)N1`, the cytotoxicity at 10 µM is -1.02%.

`Cn1nc(C(=O)NCc2ccccc2C(F)(F)F)c2c1CCS(=O)(=O)C2`: the cytotoxicity at 10 µM was 5.37%.

On to `N#Cc1ncn(CC(=O)Nc2cc(Cl)ccc2F)n1`, for which the cytotoxicity at 10 µM is -2.75%.

In the case of `Cc1nn(CCO)cc1CN1CCC(N2CCC(O)CC2)CC1`, the cytotoxicity at 10 µM was -0.931%.

For `CCC(NC(=O)C1CCN(S(=O)(=O)N(C)C)CC1)c1ccc(C)c(C)c1` (stereo not given), the cytotoxicity at 10 µM is -1.02%.

On to `CC(=O)N1C[C@H](NS(=O)(=O)N2CCOCC2)[C@@H](c2ccc(C)o2)C1`, for which the cytotoxicity at 10 µM is -1.43%.

Turning to `COc1ccccc1N1CCN(C(=O)CCn2ccc(C)n2)CC1`, the cytotoxicity at 10 µM is -3.24%.

For `Cc1cnn(CC2CCCCN2Cc2noc(C3CC3)n2)c1` (stereo not given), the cytotoxicity at 10 µM is -9.32%.

Regarding `Cc1nc(CO[C@H]2CN(C(=O)c3cccn3C)[C@@H]3COC[C@H]23)cs1`, the cytotoxicity at 10 µM was -112%.

`COCCN1CCCC2(CCC(=O)N2Cc2cccnc2)C1` (stereo not given): the cytotoxicity at 10 µM is 4.32%.

Turning to `COCCN1CC2(CCCN(C(=O)NCCc3cccs3)C2)CCC1=O` (stereo not given), the cytotoxicity at 10 µM was -8.14%.

Take `Cc1cccc(OCCC(=O)N(C)CCNS(C)(=O)=O)c1C`: the cytotoxicity at 10 µM was 3.35%.

As to `CNC(=O)C1(c2cnccn2)CCCN1C(=O)c1ccccc1C` (stereo not given), the cytotoxicity at 10 µM was -16.5%.

For the molecule `CCCn1nccc1NC(=O)CN1CCn2c(nnc2C2CC2)C1`, the cytotoxicity at 10 µM is -8%.

Turning to `Cc1cc(=O)[nH]c(-n2nc(C)c(CCC(=O)NCc3ccco3)c2C)n1`, the cytotoxicity at 10 µM is -5.33%.

`Cc1cnn(C(C)C2CC2)c1NC(=O)c1ccncc1` (stereo not given): the cytotoxicity at 10 µM was -8.48%.

For `CCSCCC(=O)NS(=O)(=O)c1ccc2c(c1)OCCO2`, the cytotoxicity at 10 µM came to 0.35%.

With `Cc1nnc2n1CCN(Cc1ccc3c(c1)OCCO3)C2`, the cytotoxicity at 10 µM was -8.95%.

`c1cnc(N2CCO[C@H]3[C@H](OCCN4CCOCC4)CC[C@@H]32)nc1`: the cytotoxicity at 10 µM was -10.2%.

With `CC(=O)Nc1nc(C(=O)Nc2ccc(N3CCCCC3)nc2)cs1`, the cytotoxicity at 10 µM came to 9.46%.

As to `CC(CCc1ccco1)NC(=O)Nc1cc(C(F)(F)F)c[nH]c1=O` (stereo not given), the cytotoxicity at 10 µM was -6.9%.

Regarding `c1cncc(COCC2C[C@@H]3OCCN(Cc4cccnc4)[C@H]3C2)c1` (stereo not given in full), the cytotoxicity at 10 µM was 12.2%.

Consider `O=C(NC1CCc2[nH]c(=O)ccc2C1)C1CCOCC1` (stereo not given), for which the cytotoxicity at 10 µM worked out at 1.42%.

Regarding `CCn1nc(C)c2c1cnn2CCNS(C)(=O)=O`, the cytotoxicity at 10 µM was determined as 7.55%.

For the molecule `O=C(O)c1cc2c(nc1-c1ccsc1)CCN(C(=O)C1CC1)CC2`, the cytotoxicity at 10 µM turned out to be 14.4%.

`NC(=O)CN(Cc1ccc(Br)cc1)C(=O)c1ccncc1`: the cytotoxicity at 10 µM was determined as 4.16%.

On to `CN1CCCCC1c1ncc2c(n1)CCN(Cc1ccccc1Cl)C2` (stereo not given), for which the cytotoxicity at 10 µM was -1.67%.

With `COc1ccccc1C(=O)NCC(c1cccn1C)N1CCOCC1` (stereo not given), the cytotoxicity at 10 µM was found to be 7.11%.

For the molecule `O=C(O)C(c1ccc2c(c1)OCO2)N1CCC(C(=O)N2CCCC2)CC1` (stereo not given), the cytotoxicity at 10 µM came out at 4.22%.

As for `CC(C)N1CCC(CN2CCn3nc(CNC(=O)N(C)C)cc3C2)CC1`, the cytotoxicity at 10 µM amounted to 1.09%.

`OCCCN(CCc1cccc(F)c1)C1CC1`: the cytotoxicity at 10 µM is -8.9%.

On to `CC(C)(O)CCc1cccc(C(=O)N2CCC[C@H]2C(N)=O)c1`, for which the cytotoxicity at 10 µM came to 10.4%.

On to `CS(=O)(=O)N1CCOCC2(CN(Cc3ccsc3)CCO2)C1` (stereo not given), for which the cytotoxicity at 10 µM was -11.7%.

For `CC(C)c1ccc(OCCNC(=O)c2ccoc2)cc1`, the cytotoxicity at 10 µM is -1.92%.

With `O=C(NCCCO)c1nnsc1-c1ccc(Cl)cc1`, the cytotoxicity at 10 µM came to 4.62%.

On to `CCn1cc(CN2C[C@@H]3CC[C@H]2CN(C(=O)c2cnccn2)C3)cn1`, for which the cytotoxicity at 10 µM is -8.39%.

`Cn1ccnc(Nc2ccc3c(c2)CCN3C(=O)c2cccnc2)c1=O`: the cytotoxicity at 10 µM is -55%.

Take `O=C(c1ccccn1)N1CCC2(COc3ncccc3S(=O)(=O)N2)C1` (stereo not given): the cytotoxicity at 10 µM worked out at 8.96%.

Regarding `O=c1cc(Cn2ccnc2)nc2n1CCCN(Cc1ccc(F)cc1)C2`, the cytotoxicity at 10 µM stood at 7.17%.

Regarding `O=C(Nc1ccccc1CCc1ccccn1)NC1CCOCC1`, the cytotoxicity at 10 µM stood at 6.1%.

Regarding `Cc1c(NCC(C)(C)C)cccc1C(=O)N(C)Cc1ncnn1C`, the cytotoxicity at 10 µM stood at 22.5%.

Regarding `CCCn1cnnc1-c1nc2c([nH]1)CC(c1ccc(Cl)cc1)CNC2=O` (stereo not given), the cytotoxicity at 10 µM is -31.1%.

On to `CCN(CC1CN(Cc2ncc(C)o2)CCO1)c1cccnn1` (stereo not given), for which the cytotoxicity at 10 µM is -0.343%.

Regarding `CN(Cc1cccc(CCN)c1)Cc1cccc2ncccc12`, the cytotoxicity at 10 µM came out at 7.82%.

As for `CN(C)CCNC(=O)c1ccc2c(-c3nccs3)noc2c1`, the cytotoxicity at 10 µM worked out at 9.28%.

With `NCc1cccc(-c2cccnc2C(=O)NCCN2CCOCC2)c1`, the cytotoxicity at 10 µM is -1.29%.

As for `COCCN1C(=O)[C@@H]2CC[C@H]1CN(S(=O)(=O)c1cccc(Cl)c1)C2`, the cytotoxicity at 10 µM worked out at 20.5%.

Regarding `CNS(=O)(=O)CCN1CC(c2ccccc2)(c2ccccc2)CCC1=O`, the cytotoxicity at 10 µM was -7.91%.

Take `CCCc1nc(C)c(C(=O)NC2CCN(c3ncccn3)CC2)s1`: the cytotoxicity at 10 µM came to 16.7%.

With `COc1ccc(CCN2CC(c3nc(CSC)no3)CCC2=O)cc1` (stereo not given), the cytotoxicity at 10 µM was 3.11%.

Take `C=Cc1cccc(CN2C[C@@H](CN(C)CC)[C@@H](CO)C2)c1`: the cytotoxicity at 10 µM was -6.63%.

Consider `COC(=O)N1C[C@@H]2CC[C@H]1CN(Cc1ccncc1)C2`, for which the cytotoxicity at 10 µM is -10%.

`COc1ccc(CN2CCC3(CC2)CCN(c2ncccn2)CC3)cc1`: the cytotoxicity at 10 µM is -1.08%.

On to `O=C(c1ccncc1)N1CCOC2(CCCN(c3nncs3)C2)C1` (stereo not given), for which the cytotoxicity at 10 µM was -98%.

Consider `NC(=O)c1nc(CC(=O)Nc2cccc(C(F)(F)F)c2)no1`, for which the cytotoxicity at 10 µM worked out at 0.493%.

As to `COc1ccc(CN2CCn3cc(CN4CCCCC4)nc3C2)cc1`, the cytotoxicity at 10 µM stood at 4.7%.

With `Cn1cc(CN2C[C@H]3CCC[C@@]3(COc3cccnc3)C2)cn1`, the cytotoxicity at 10 µM was -107%.

Regarding `CN1CCCN(S(=O)(=O)c2cn(C)cn2)c2cc(Cl)ccc21`, the cytotoxicity at 10 µM worked out at 2.14%.

For `O=C(CCC(=O)c1ccccc1)NC1(C(=O)NCC2CC2)CCCC1`, the cytotoxicity at 10 µM worked out at 2.26%.

With `CCCNc1ccc(C(=O)NCCc2cccc(OC)c2)cn1`, the cytotoxicity at 10 µM was determined as 0.267%.

On to `CSCC(C)N(C)S(=O)(=O)c1ccc(Cl)cc1C#N` (stereo not given), for which the cytotoxicity at 10 µM is -41.5%.

Take `COCC(=O)N1CCN(C(=O)c2cccs2)C[C@H]1C(=O)OC`: the cytotoxicity at 10 µM is -0.655%.

For `O=C(CCc1nc2ccccc2[nH]1)NC1CCOC2(CCOCC2)C1` (stereo not given), the cytotoxicity at 10 µM is 9.64%.

In the case of `COc1cccc(C(=O)N(C)C(C)c2c(C)n[nH]c2C)c1OC` (stereo not given), the cytotoxicity at 10 µM is -2.8%.

Consider `COc1cc(NC2CCCN(c3ncccn3)C2)cc(OC)c1` (stereo not given), for which the cytotoxicity at 10 µM was -16%.

With `COc1ncccc1CN1C[C@@H]2COC[C@]2(COc2cccnc2)C1`, the cytotoxicity at 10 µM was -0.182%.

In the case of `CN1CCC(c2cccc(Cc3ccccc3)n2)CC1`, the cytotoxicity at 10 µM was -9.24%.

`CCOC(=O)CN1CCC(C(=O)c2cc(F)ccc2F)CC1`: the cytotoxicity at 10 µM was -8.11%.

As to `CCc1nc(CN(C)Cc2nnc(-c3cccs3)o2)cs1`, the cytotoxicity at 10 µM was determined as 6.37%.

In the case of `Cc1nc(CN2C[C@H]3C[C@H](C(=O)NCC4CC4)N(C)[C@H]3C2)cs1`, the cytotoxicity at 10 µM is -5.13%.

`O=C(c1ccco1)N1CCC(n2nc(-c3cccs3)ccc2=O)CC1`: the cytotoxicity at 10 µM is -32.3%.

`CCS(=O)(=O)N1CCC2(CC1)c1ncc(-c3cccnc3)n1CCN2C`: the cytotoxicity at 10 µM was -103%.

For the molecule `Nc1nnc(SCc2cc(=O)n3c4c(sc3n2)CCCC4)[nH]1`, the cytotoxicity at 10 µM was -4.19%.

Turning to `Cc1nn(C)c(C)c1C1CCCN1C(=O)c1cc(C(N)=O)cs1` (stereo not given), the cytotoxicity at 10 µM is -2.53%.

For the molecule `CCNC(=O)C1CCN(c2cc(-c3ccccc3)nc3cc(C)nn23)C1` (stereo not given), the cytotoxicity at 10 µM is -2.97%.

Take `CC(=O)NCC(=O)N1Cc2nccn2CC(CN2CCCC2)C1` (stereo not given): the cytotoxicity at 10 µM stood at 2.34%.

Turning to `CCOC(=O)Cn1c(=O)[nH]c2cn(-c3ccccc3)c(=O)n21`, the cytotoxicity at 10 µM stood at 0.379%.

Regarding `CC(C)C(=O)N(C)Cc1nnc2n1CCCCC2`, the cytotoxicity at 10 µM was -8.2%.

On to `COc1nccnc1-c1cc(NC2CCNCC2)nc2[nH]ccc12`, for which the cytotoxicity at 10 µM is -10.7%.

Regarding `CC(Sc1nnc(C2CC2)n1CC(N)=O)c1ccc(F)cc1F` (stereo not given), the cytotoxicity at 10 µM is -1.7%.

Consider `Cn1cc(CN2CCO[C@H]3CN(Cc4ccsc4)C[C@H]32)cn1`, for which the cytotoxicity at 10 µM is -147%.

For the molecule `O=C(c1ccc[nH]1)N1CCOCC12CCCC2`, the cytotoxicity at 10 µM is 12.3%.

On to `Cn1ccnc1CN1CC2(CCN(Cc3ccncc3)C2)C1`, for which the cytotoxicity at 10 µM was -5.76%.

In the case of `O=C(c1cc(=O)n(-c2ccccc2)[nH]1)N1CCOCC(O)C1` (stereo not given), the cytotoxicity at 10 µM was -0.205%.

As for `Fc1ccc(CNCCn2cccn2)c(F)c1`, the cytotoxicity at 10 µM was 8.59%.

Take `CCC(C)NC(=O)c1ccc(CNC(=O)CCC(C)C)cc1` (stereo not given): the cytotoxicity at 10 µM came to 2.27%.

In the case of `CN(C)C(=O)c1c[nH]nc1C1CCN(S(=O)(=O)c2ccc(Cl)cc2)CC1`, the cytotoxicity at 10 µM was -4.9%.

In the case of `OC1CCN(c2ccccc2NCc2nc(-c3cccs3)no2)CC1`, the cytotoxicity at 10 µM turned out to be 10.8%.

Turning to `CCc1nn(C)c(Cl)c1CN1CCC(Cc2nncn2C)CC1`, the cytotoxicity at 10 µM is -1.52%.

For the molecule `COc1cc(N2CCC3(CC2)CC(N2CCOCC2)CO3)ncn1` (stereo not given), the cytotoxicity at 10 µM is 3.44%.

The values above are taken from ChEMBL document CHEMBL4513216, “Probing the Open Global Health Chemical Diversity Library for Multistage-Active Starting Points for Next-Generation Antimalarials” (ACS Infect Dis, 2020).
